Screening data from PubChem BioAssay.
The list is not random: actives were taken first. Their share in the collection is about 3.7%.
Beta2AR agonist: activates human beta-2 adrenergic receptor causing internalization; 340,000 compounds, 0.43% hits; AID 504454; P07550; Am2.2-beta2AR cells, FAP receptor internalization, flow cytometry; response, % (test concentration not listed);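 active = response above a set limit, near 3 SD of response in nonfluorescent compounds, cut at about 42% in these data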
CHOP UPR activ: apoptotic UPR (CHOP) activation; CHO-CHOP luciferase reporter, luminescence; percent of tunicamycin response over DMSO baseline; activation, % at 10 µM; 330,000 compounds, 0.34% hits;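 active = at 10 µM dose, activation of 40% or more, normalized to positive control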
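Dosing – one dose, 10 µM in 0.5% DMSO · System – CHO-CHOP cells, stable luciferase reporter of PERK-eIF2a-CHOP signalling · Input – 500 cells/well · Control set – tunicamycin 10 µg/mL final as positive, DMSO-only wells as negative · Timing – 6 h compound treatment, 37 °C · Measure – % activation vs tunicamycin · Technique – luminescence read with Steady-Glo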
Mdm2 MdmX PPI: human Mdm2/MdmX binding inhibition | 330,000 compounds, 3% hits | AID 485346 | inhibition, % at 8 µM | SaOS-2 split-luciferase Mdm2/MdmX complementation, luminescence;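 active = inhibition of at least 50% at 8 µM in the primary screen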
Mdm2 ligase inh: inhibitors of human Mdm2 E3 ubiquitin ligase; cell-based MDM2 ubiquitination luciferase reporter, 2 h; 0 = plate control, 100 = twice control, blank-subtracted; AID 1230; Q00987; signal enhancement, % at 5 µM; 210,000 compounds, 0.11% hits;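 active = signal enhancement of 30% or more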;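 note: luminescence tracks abundance of the self-degrading MDM2-luciferase fusion protein; higher signal means inhibition of MDM2 E3 ligase activity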
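Material: stable MDM2–luciferase fusion reporter cells / Quantity: 2000 cells/well / Dosing: single 5 µM compound dose, 0.2% final DMSO / Buffer or medium: DMEM / Schedule: 4 h cell settling then 2 h compound exposure, 37 °C / Detection: luminescence with SteadyLite reagent, 15 min at room temperature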
Dynein cargo inh: blocks dynein driven cargo transport along microtubules | z-score, hits read low | 220,000 compounds, 0.47% hits | AID 1381 | 3617.4 mouse cells, GR-EGFP nuclear translocation imaging; test concentration mostly 20 µM; stimulated with dexamethasone, 1 µM; active compounds read low;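 active = plate z-score of nuclear minus cytoplasmic receptor signal below a set negative limit, without overly bright fluorescence or cell loss, cut at about -3.5 in these data, passing the limit was not always enough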;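 note: z-score of nuclear minus cytoplasmic ring GR-EGFP intensity difference per well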
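Buffer or medium: tet-free medium with charcoal-stripped serum / Also added: dexamethasone agonist, 1.0 µM final, for 30 min / Timing: induction 48 h, compound 1 h, agonist 30 min / Measured by: high-content fluorescence imaging after fixation / Read-out: nuclear-to-cytoplasmic GR-EGFP distribution per well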
XBP1 UPR activ: adaptive UPR (XBP1) activation; CHO-XBP1 luciferase reporter, IRE1-XBP1 UPR activation, luminescence; percent of tunicamycin response, DMSO as zero; activation, % at 20 µM; 330,000 compounds, 0.33% hits;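 active = versus positive control, 20 µM dose yields 30% or more activation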
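Test system: CHO-XBP1 luciferase reporter cells | Buffer or medium: Serum-containing F12 medium, 10% FBS | Schedule: 6 h compound exposure at 37 °C, 5% CO2 | Detection: Steady-Glo luciferase glow luminescence, 10 min after reagent addition | Read-out basis: Activation, % of tunicamycin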
Mdm2 MdmX conf: human Mdm2/MdmX binding inhibition, confirmed. shares compounds with Mdm2 MdmX PPI. 10,000 compounds, 55% hits. luminescent assay. inhibition, % at 8 µM; in the data active = inhibition above about 40%
Full FLuc ctr: full-length luciferase inhibition in Mdm2/MdmX counter-screen; inhibition, % at 8 µM; 6,200 compounds, 77% hits; shares compounds with Mdm2 MdmX PPI; SaOS-2 full-length luciferase counterscreen, luminescence; AID 504607;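 active = mean inhibition at 8 µM reaching about 37%, which flags the compound as non-specific, limit read from the data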;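 note: p53-null SaOS-2 cells with luciferase driven by a doxycycline-inducible promoter; compound on cells about two nights before reading with doxycycline added after day one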
Hits are given with their value; . = inactive; / = no result given.

SMILES	Beta2AR agonist	CHOP UPR activ	Mdm2 MdmX PPI	Mdm2 ligase inh	Dynein cargo inh	XBP1 UPR activ	Mdm2 MdmX conf	others
S=C(Nc1ccc(Cl)cc1)c1nc2ccccc2s1	.	.	.	.	.	.	/
CC(=O)c1c(C)[nH]c(C(=O)OCC(=O)NNC(=O)c2ccc([N+](=O)[O-])cc2)c1C	.	.	.	/	/	.	/
O=C(/C=C/c1cccc(Cl)c1)NCCCN1CCOCC1	.	.	.	/	/	.	/
COc1ccc(-c2csc(NC(=O)CS(=O)(=O)c3ccc(F)cc3)n2)cc1OC	.	.	.	/	/	.	/
COc1cc(NC(=O)c2ccccc2F)ccc1NC(=O)c1cc2ccccc2o1	.	.	68	/	/	.	.	Full FLuc ctr=63
COc1ccc(C[C@H]2CN3C(=NC[C@@H]3C(C)C)N2C[C@H](C)NC(=O)c2ccc(C)c(Br)c2)cc1	.	.	52.3	/	.	.	.
Cc1ccc2[nH]c3c(=O)n(CC(=O)Nc4ccccc4N4CCN(C)CC4)ncc3c2c1	.	.	61.2	/	/	.	.
COc1cc2oc(=O)cc(-c3ccc(-c4ccc(C)cc4)cc3)c2c(OC)c1OC	.	.	.	/	/	.	/
Cc1ccc(NC(=O)Cn2nnc(C(=O)NCc3cccs3)c2N)c(C)c1	.	.	69	/	/	.	.
CCCc1nnc(NC(=O)c2nc(S(=O)(=O)Cc3cccc(C)c3)ncc2Cl)s1	.	.	90	/	/	.	.	Full FLuc ctr=.
C=C(CC[C@@H](O)C(C)(C)O)[C@H]1CC[C@]2(C)[C@@H]1CCC1[C@@]3(C)CC[C@H](O)C(C)(C)C3CC[C@]12C (some centres undefined)	.	.	.	/	/	.	/
Cn1nc(Cc2cccc3ccccc23)c(C#N)c1N	.	.	.	/	/	.	/
Cc1ccc(NC(=S)N(CCN(C)C)Cc2cccs2)cc1	.	.	.	.	.	.	/
Nc1nc(Cl)nc2c1ncn2[C@H]1C[C@H](O)[C@@H](CO)O1	.	.	87	/	.	.	74	Full FLuc ctr=.
Cc1cc(C)c2c(N)c(C(=O)c3ccc(Cl)c(Cl)c3)sc2n1	.	.	.	.	.	.	/
C/C(=N\N=C1\NC(=O)C(CC(=O)Nc2ccccc2F)S1)C1CCCCC1 (centres undefined)	.	.	.	/	/	.	/
CCOc1ccc(NC(=O)Cn2nnc(C(=O)NCc3ccc4c(c3)OCO4)c2N)cc1	.	.	52	/	/	.	.
C/C(=N\NC(=O)c1ccc(NS(=O)(=O)c2cccs2)cc1)c1ccncc1	.	.	.	.	.	.	/
C[C@H](CCC(=O)NCC(=O)O)[C@H]1CC[C@H]2C3[C@H](O)C[C@@H]4C[C@H](O)CC[C@]4(C)[C@H]3C[C@H](O)[C@]12C (some centres undefined)	.	.	.	/	/	.	/
O=C(Nc1nc(-c2ccccc2)cs1)c1ccccc1NS(=O)(=O)c1ccc(F)cc1	.	.	90	.	.	.	89	Full FLuc ctr=.
Cc1nnc2ccc(-c3ccc(NC(=O)c4cccnc4Cl)cc3)nn12	.	.	.	.	.	.	/
COc1ccc(NC(=O)c2ccc(-c3ccc(-c4noc(C)n4)cc3C)cc2)cc1N1CCN(C)CC1	.	.	98.8	/	/	.	.
CCOc1cc(CNCCO)cc(Br)c1OCc1ccccc1Cl	.	.	68	.	.	.	.
Cc1cccc(N=c2oc3cc(O)ccc3cc2C(N)=O)c1	.	.	50	.	.	.	.
COc1cc(C(=O)Oc2ccccc2/C=N/NC(=O)c2ccc(Cl)cc2Cl)cc(OC)c1OC	.	.	56	.	.	.	.
SMILES	Beta2AR agonist	CHOP UPR activ	Mdm2 MdmX PPI	Mdm2 ligase inh	Dynein cargo inh	XBP1 UPR activ	Mdm2 MdmX conf	others
O=C(COc1ccc(C(=O)NCC2CCCO2)cc1)Nc1cccc(C(F)(F)F)c1 (centres undefined)	.	.	.	/	/	.	/
CN(C)c1ccc(-c2nn3c(-c4ccccc4Cl)nnc3s2)cc1	.	.	53	.	.	.	66	Full FLuc ctr=65
O=C(O)c1cccc(S(=O)(=O)N2CCN(C(c3ccccc3)c3ccccc3)CC2)c1	.	.	.	.	.	.	/
C[C@@H]1CN([C@H](C)CO)C(=O)c2cc(NS(=O)(=O)c3cn(C)cn3)ccc2O[C@H]1CN(C)C(=O)Nc1ccccc1	.	.	.	/	/	.	/
O=C(CN1C(=O)CSc2ncccc21)Nc1cccc(Cl)c1	.	.	.	/	/	.	/
COc1ccc(-n2nc(C(=O)NCC(=O)Nc3cc(OC)c(OC)c(OC)c3)c3ccccc3c2=O)cc1OC	.	.	70	/	/	.	67	Full FLuc ctr=68
CCN1C(=O)[C@H]2[C@@H](c3ccc(-c4ccc(Cl)c(Cl)c4)cc3)N[C@@](C)(C(=O)OC)[C@H]2C1=O	.	.	.	/	/	.	/
CCC(COC)NC(=O)c1ccc(OC)c(OC2CCN(C(C)=O)CC2)c1 (centres undefined)	.	.	.	/	/	.	/
N/C(=N\OC(=O)c1ccc(F)cc1)c1ccc(Br)cc1	.	.	51	.	.	.	.
O=C(C1CC1)N1CCc2cc(S(=O)(=O)N3CCN(c4ccccc4)CC3)ccc21	.	.	.	/	/	.	/
NC1=NC[C@H](Cc2ccc(O)cc2)N1CCCCC1CCCCC1	.	.	50	.	.	.	.
COc1ccc2cc3c(N)nn(C(=O)c4ccccc4Cl)c3nc2c1	.	.	93	.	.	.	93	Full FLuc ctr=51
Cc1ccc(C2=NN(CC(=O)O)C(=O)CC2)cc1	.	.	.	/	/	.	/
O=C(Nc1cnccn1)Nc1ccccc1Cl	.	.	.	.	.	.	/
COc1ccc(C=C2C=C(C(C)(C)C)C(=O)C(C(C)(C)C)=C2)cc1OC	76.1	.	100.3	/	/	.	.
CCC1Sc2ccc(S(=O)(=O)CCC(=O)NCc3ccco3)cc2NC1=O (centres undefined)	.	.	.	/	/	.	/
Cc1cccc(CN2CCN(C(=O)c3cccc4ccccc34)CC2)c1	.	.	.	/	/	.	/
